N-glyco inh: increase of ERlucT glycosylation luciferase signal, primary screen, N-linked glycosylation inhibitor project, D54 ERlucT cells, luminescence, set 2 | D54 ERlucT glycosylation luciferase reporter, 24 h; percent of 100 nM tunicamycin response | reporter increase, % at 12.5 µM | 360,000 compounds, 0.23% hits;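 active = mean luciferase reporter signal, scaled so untreated is 0 and the glycosylation-blocking control 100, at or above a set limit in every replicate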;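 note: luciferase carries N-glycosylation sites so blocking glycosylation raises the light; 0% = median of neutral control wells and 100% = median of 100 nM tunicamycin wells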
MsrA act: bovine MsrA enzyme activators, primary screen, biochemical, absorbance, HTS. purified bovine MsrA, absorbance read-out. 360,000 compounds, 0.3% hits. activation, % at 10.6 µM; in the data active = activation above about 7.5%;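 note: 0% = vehicle and 100% = reference activator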
aDG glyco up: activators of alpha-DG glycosylation, primary screen, uHTS, Pro5-aDG cells, AlphaScreen | alpha-DG glycosylation AlphaScreen (IIH6); 0% Pro5, 100% B10-LARGE cell signal | activation, % at 10 µM | 360,000 compounds, 0.22% hits;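 active = activation of at least 8% versus controls, or a plate z-score of at least 8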;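 note: Pro5 are CHO cells carrying HIG-tagged alpha-DG that lacks glycosylation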
MsrA inh: bovine MsrA enzyme inhibitors, primary screen, biochemical, absorbance, HTS | AID 651718, 2012 | inhibition, % at 15.5 µM | 360,000 compounds, 0.75% hits | purified bovine MsrA, absorbance read-out;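 note: 0% = vehicle wells with enzyme and 100% = reference inhibitor wells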
UCH37 DUB inh: inhibitors of human UCH37 deubiquitinase, primary screen, biochemical, Ub-AMC cleavage, fluorescence | Ubiquitin carboxyl-terminal hydrolase isozyme L5 (Homo sapiens), Q9Y5K5 | purified proteasome/UCH37 | inhibition, % (no concentration beside the values) | 330,000 compounds, 0.33% hits | AID 588478, 2011;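 active = mean inhibition over replicate wells above about 20%, limit read from the data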;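 note: 0% = compound-free wells with enzyme and 100% = wells lacking proteasome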
Target sequence (Q9Y5K5 whole entry, looked up): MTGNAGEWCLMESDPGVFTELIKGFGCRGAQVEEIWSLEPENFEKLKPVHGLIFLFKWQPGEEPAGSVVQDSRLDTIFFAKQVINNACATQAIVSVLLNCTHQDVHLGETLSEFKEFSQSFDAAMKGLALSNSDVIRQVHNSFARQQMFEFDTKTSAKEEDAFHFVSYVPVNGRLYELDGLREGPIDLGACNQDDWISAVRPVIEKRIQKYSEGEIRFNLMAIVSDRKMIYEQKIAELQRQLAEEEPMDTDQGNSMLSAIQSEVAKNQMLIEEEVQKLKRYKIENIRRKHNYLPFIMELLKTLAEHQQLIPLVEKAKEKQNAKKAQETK
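Assay system: Proteasome-bound UCH37. Buffer or medium: pH 7.4 Tris-HCl (50 mM) with ovalbumin, ATP-MgCl2, DTT. Incubation: 30 min preincubation with enzyme, 25 min cleavage at room temperature. Measured by: fluorescence, ex 355 nm, em 460 nm. Read-out basis: percent inhibition. Control set: wells without proteasome as full block, compound-free enzyme plus substrate as uninhibited.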
Vif imaging: HIV Vif self-association inhibitors, primary screen, imaging, HEK293T, single point; HEK293T cells, Vif self-association by quenched fluorescence, 24 h; inhibition, % at 7.49 µM; 340,000 compounds, 0.35% hits; in the data active = inhibition above about 50%, passing the limit was not always enough
MsrA inh confirm: bovine MsrA inhibitors, retest, confirmation, biochemical, absorbance, HTS. inhibition, % at 15.5 µM. 2,300 compounds, 41% hits. AID 651822, 2012. shares compounds with MsrA inh. purified bovine MsrA, absorbance read-out;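 note: coupled to thioredoxin reductase with NADPH and selenocystamine and DMSO as substrate; 0% = vehicle only and 100% = full effect of reference inhibitor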
Numbers without * were called inactive; x = no result given. Compounds with a hit are over-represented: about 1.9% of the library has one in this group of screens. Cut-off read from the data, not from the text of the source, unless noted: active = inhibition above about 4.5%; inactive = the rest.

SMILES | N-glyco inh | MsrA act | aDG glyco up | MsrA inh | UCH37 DUB inh | Vif imaging | MsrA inh confirm
CCN1CCN(C2=C(NS(=O)(=O)c3ccc(C)cc3)C(=O)c3ccccc3C2=O)CC1 | -3 | 5 | 5 | -1 | 18 | -6 | x
O=C(Cn1ccc(C(F)(F)F)n1)NN=Cc1ccc(N2CCOCC2)cc1 | x | x | x | x | -185 | x | x
C(/C=C/c1ccccc1)=NNc1nc2ccccc2s1 | x | x | x | x | -9 | x | x
C[n+]1ccccc1/C=C/c1ccc([N+](=O)[O-])cc1 | 11 | -3 | 0 | 6.0* | 9 | -11 | 6.8*
Cc1nc(N)sc1C(=O)N/N=C/c1cccnc1 | 1 | -5 | 0 | 5.8* | x | -4 | 3
O=C(NN=Cc1oc(O)c2ccccc12)c1ccccc1 | x | x | x | x | 3 | x | x
COC(=O)N/N=C/c1ccccc1OCc1ccccc1 | 0 | -2 | 0 | 0 | x | -5 | x
CCOc1cc(/C=C2/NC(=O)N(CC(=O)OC)C2=O)ccc1O | 2 | -5 | 0 | 7.4* | 9 | 19 | 5.8*
O=C(NN=Cc1cccc(Oc2ccccc2)c1)c1cccc(O)c1 | x | x | x | x | 4 | x | x
COCc1cc(C)nc(OCC(=O)NN=Cc2ccc(OC)c(OC)c2)c1C#N | x | x | x | x | 5 | x | x
O=C(Nc1cccc(NC(=O)c2ccccc2Cl)c1)c1ccc([N+](=O)[O-])o1 | -17 | 2 | 0 | 1 | x | 12 | x
CC[n+]1c(/C=C(\C)OC)sc2ccccc21 | -1 | -12 | 1 | 5.8* | 19 | 17 | 5.0*
Nc1nnn(CC(=O)NN=Cc2cccc(Cl)c2)n1 | x | x | x | x | 1 | x | x
O=Cc1cn(-c2ccccc2)nc1-c1ccccc1 | 4 | 1 | 0 | 14* | 4 | 0 | 11*
CC(Cn1nc([N+](=O)[O-])cc1C)=NNC(=O)COc1ccc(Cl)cc1Cl | x | x | x | x | 3 | x | x
O=C(C1=C(O)C(=O)N(CCCn2ccnc2)C1c1cccc(Br)c1)c1ccco1 (configuration not stated) | 1 | -6 | 0 | 13* | 11 | -5 | 7.8*
O=c1cnn(-c2ccccc2)c(-c2ccccc2)c1 | 6 | -5 | 1 | 12* | 1 | -14 | 9.5*
COc1ccc(/C=N/NC(=O)c2cc(-c3ccccc3)nc3ccccc23)c(OC)c1 | 1 | -6 | 0 | 5.4* | x | -2 | 4
Cc1ccsc1/C=N/NC(=O)c1ccccn1 | -5 | -3 | 0 | 5.7* | x | -2 | 4
C(=Nn1cnnc1)c1nc2ccccc2[nH]1 | x | x | x | x | -207 | x | x
O=C(CSc1ccc(-c2nc3ccccc3[nH]2)cn1)N1CCN(C(=O)c2ccco2)CC1 | 4 | -5 | 1 | 5.1* | -26 | 40 | 2
Cc1ccc(Nc2nc(-c3c(C)nc4ccccn34)cs2)cc1 | 2 | 1 | 1 | 2 | -15 | -9 | x
Oc1ccc(C=NNC(=S)Nc2cccnc2)nc1 | -2 | -3 | 0 | 7.0* | x | 1 | 5.5*
O=c1[nH]c(/C=C/c2ccc(Br)cc2)nc2ccccc12 | -8 | 0 | 0 | -1 | -38 | 0 | x
Nc1ccc2nc(-c3cc(Cl)c(N)c(Cl)c3)[nH]c2c1 | 13 | -11 | 0 | 4.8* | -149 | 12 | 5.6*
COC(=O)COc1ccc(/C=C2/NC(=O)N(CC(=O)OC)C2=O)cc1 | 2 | -4 | 0 | 5.5* | 10 | -3 | 5.4*
COC(=O)C1=C(C)NC(=S)N(C(C)=O)C1c1ccc(OC)c(OC)c1 (configuration not stated) | 9 | -5 | 0 | 4.7* | 6 | 1 | 3
CC1(C)CC(N2CCCC2)=CC(=[N+]2CCCC2)C1 | 2 | -10 | 0 | 5.9* | 6 | 0 | 2

Screening results from PubChem.
